From ChEMBL document CHEMBL4414587 (J Med Chem, 2019)

Experiments:
[1] = organism: Homo sapiens; experiment: Selectivity ratio of Ki for displacement of [3H]N-methylspiperone from human D2L receptor expressed in HEK293 cell membranes to Ki for displacement of [3H]N-methylspiperone from human D3 receptor expressed in HEK293 cell membranes
[2] = Metabolic stability in rat liver microsomes assessed as parent compound remaining at 10 uM measured after 60 mins in presence of NADPH regenerating system by LC/MS/MS analysis; format: ADME, Microsome; conditions: read-out: Stability
Summary of the method: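 Compound at 10 μM final was incubated with rat liver microsomes at 0.5 mg/mL in 100 mM potassium phosphate, pH 7.4, with an NADPH regenerating system. Buprenorphine served as positive control. Parent disappearance was followed by LC/MS/MS, and percent remaining was reported at 60 min. Reactions were run in triplicate.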

[3] = AUC (0 to t) in Long-Evans rat brain at 10 mg/kg, po measured up to 24 hrs by LC/MS/MS analysis; format: ADME, organism-based; conditions: in vivo
[4] = Tmax in Long-Evans rat brain at 10 mg/kg, po measured up to 24 hrs by LC/MS/MS analysis; format: ADME, organism-based
[5] = Cmax in Long-Evans rat brain at 10 mg/kg, po measured up to 24 hrs by LC/MS/MS analysis; format: ADME, organism-based; set-up: dose 10 mg/kg, route oral; conditions: in vivo
[6] = target: T1, D(3) dopamine receptor (Homo sapiens, UniProt P35462); experiment: Agonist activity at human D3 receptor expressed in CHO cells assessed as stimulation of quinpirole-induced mitogenesis relative to control; format: cell-based; set-up: concentration or dose not given beside the values
T1 sequence (P35462 whole entry): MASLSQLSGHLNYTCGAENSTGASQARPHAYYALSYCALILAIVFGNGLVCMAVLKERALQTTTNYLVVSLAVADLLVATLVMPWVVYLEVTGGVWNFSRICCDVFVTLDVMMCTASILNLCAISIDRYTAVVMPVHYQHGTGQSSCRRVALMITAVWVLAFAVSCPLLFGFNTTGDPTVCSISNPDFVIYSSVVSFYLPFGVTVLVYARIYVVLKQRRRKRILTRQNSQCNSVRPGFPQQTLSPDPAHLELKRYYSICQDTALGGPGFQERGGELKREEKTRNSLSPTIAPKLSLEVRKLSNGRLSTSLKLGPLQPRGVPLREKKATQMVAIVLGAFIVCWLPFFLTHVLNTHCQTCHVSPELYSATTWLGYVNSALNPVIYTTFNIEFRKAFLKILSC

[7] = AUC (0 to t) in Long-Evans rat plasma at 10 mg/kg, po measured up to 24 hrs by LC/MS/MS analysis; format: ADME, organism-based; set-up: time < 24 hr, dose 10 mg/kg, route oral
[8] = Tmax in Long-Evans rat plasma at 10 mg/kg, po measured up to 24 hrs by LC/MS/MS analysis; format: ADME, organism-based
[9] = target: T2, 5-hydroxytryptamine receptor 1A (Homo sapiens) (UniProt P08908); experiment: Agonist activity at 5-HT1A receptor (unknown origin) assessed as stimulation of [35S]GTPgammaS binding relative to control; format: functional
T2 sequence (whole entry): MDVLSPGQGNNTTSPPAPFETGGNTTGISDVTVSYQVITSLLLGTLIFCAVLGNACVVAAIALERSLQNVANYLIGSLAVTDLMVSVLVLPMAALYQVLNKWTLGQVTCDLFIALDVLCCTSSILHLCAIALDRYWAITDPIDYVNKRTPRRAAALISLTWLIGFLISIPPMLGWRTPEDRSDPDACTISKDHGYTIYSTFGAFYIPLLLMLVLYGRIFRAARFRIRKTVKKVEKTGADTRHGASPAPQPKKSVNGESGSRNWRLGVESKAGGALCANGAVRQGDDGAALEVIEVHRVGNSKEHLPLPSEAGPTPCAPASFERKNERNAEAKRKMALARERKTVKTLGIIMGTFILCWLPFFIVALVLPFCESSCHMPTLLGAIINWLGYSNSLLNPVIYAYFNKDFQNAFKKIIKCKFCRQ

[10] = Cmax in Long-Evans rat plasma at 10 mg/kg, po measured up to 24 hrs by LC/MS/MS analysis; format: ADME, organism-based; set-up: dose 10 mg/kg, route oral
[11] = target: T1, D(3) dopamine receptor; experiment: Agonist activity at human D3 receptor expressed in CHO cells assessed as stimulation of quinpirole-induced mitogenesis; format: cell-based
[12] = target: D(2) dopamine receptor (Homo sapiens, UniProt P14416); experiment: Displacement of [3H]N-methylspiperone from human D2L receptor expressed in HEK293 cell membranes measured after 60 mins by scintillation counting method
D(2) dopamine receptor, sequence (P14416 whole entry): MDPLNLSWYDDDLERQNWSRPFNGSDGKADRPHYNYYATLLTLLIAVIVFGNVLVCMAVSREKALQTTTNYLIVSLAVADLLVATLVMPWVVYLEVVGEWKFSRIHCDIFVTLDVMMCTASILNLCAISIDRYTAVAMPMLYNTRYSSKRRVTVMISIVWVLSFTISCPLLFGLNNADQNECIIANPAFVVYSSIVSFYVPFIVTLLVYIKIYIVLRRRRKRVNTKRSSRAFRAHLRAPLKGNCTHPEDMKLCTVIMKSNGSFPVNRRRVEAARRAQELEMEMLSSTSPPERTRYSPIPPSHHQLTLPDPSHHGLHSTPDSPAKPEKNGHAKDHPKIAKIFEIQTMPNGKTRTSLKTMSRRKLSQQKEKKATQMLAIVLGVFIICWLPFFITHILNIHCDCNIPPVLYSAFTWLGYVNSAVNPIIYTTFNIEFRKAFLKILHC
Summary of the method: (§1)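 Membranes from HEK293 cells stably expressing human D2L or D3 were used at 20 μg protein/well in EBSS buffer, pH 7.4, with 0.4 nM [3H]N-methylspiperone. Compounds were run as 10 half-log dilutions in triplicate for 1 h at rt, with nonspecific binding defined by 10 μM (+)-butaclamol. Reactions were filtered onto GF/B and counted by scintillation.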

[13] = target: T1, D(3) dopamine receptor; experiment: Displacement of [3H]N-methylspiperone from human D3 receptor expressed in HEK293 cell membranes measured after 60 mins by scintillation counting method; summary of the method: as §1
[14] = target: T3, 5-hydroxytryptamine receptor 2C (Homo sapiens, UniProt P28335); experiment: Displacement of [125I] DOI from 5HT2C receptor (unknown origin)
T3 sequence (P28335 whole entry): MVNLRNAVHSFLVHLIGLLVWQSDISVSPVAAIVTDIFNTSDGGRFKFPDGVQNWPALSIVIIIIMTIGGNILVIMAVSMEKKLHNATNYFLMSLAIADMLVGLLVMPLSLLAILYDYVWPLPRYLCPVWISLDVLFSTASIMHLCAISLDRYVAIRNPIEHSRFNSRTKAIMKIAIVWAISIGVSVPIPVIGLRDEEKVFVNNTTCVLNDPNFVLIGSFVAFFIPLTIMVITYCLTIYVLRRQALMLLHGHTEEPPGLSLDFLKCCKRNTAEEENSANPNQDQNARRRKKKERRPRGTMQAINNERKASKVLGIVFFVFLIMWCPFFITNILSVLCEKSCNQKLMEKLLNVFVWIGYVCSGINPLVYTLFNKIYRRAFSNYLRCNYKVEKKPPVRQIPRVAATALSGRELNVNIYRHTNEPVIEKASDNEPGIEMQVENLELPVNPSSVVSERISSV

SMILES: CCc1cccc(N2CCN(C[C@@H](F)CCNC(=O)c3cc4ccccc4[nH]3)CC2)c1Cl
- Ratio Ki [1]: 1060
- remaining at 1 h, 10 µM [2]: 57 to 70%

SMILES: CCc1cccc(N2CCN(CC(O)CCNC(=O)c3cc4ccccc4[nH]3)CC2)c1Cl (racemic)
- remaining at 1 h, 10 µM [2]: 57 to 86%

SMILES: CCc1cc(Cl)c(OC)c(N2CCN(C[C@@H](O)CCNC(=O)c3cc4ccccc4[nH]3)CC2)c1
- AUCt [3]: 4360 pmol·h/g
- Tmax [4]: 4 h
- Cmax [5]: 959.9 pmol/g
- Activity [6]: 17%
- AUC(0-t) at 24 h [7]: 1.07 µM·h
- remaining at 1 h, 10 µM [2]: 57 to 86%

SMILES: CCc1cccc(N2CCN(C[C@H](O)CCNC(=O)c3cc4ccccc4[nH]3)CC2)c1Cl
- AUCt [3]: 21600 pmol·h/g
- Tmax [8]: 2 h
- Activity [9]: 74%
- Tmax [4]: 2 h
- Cmax [5]: 3850 pmol/g
- Cmax [10]: 291 to 306 nM
- remaining at 1 h, 10 µM [2]: 57 to 86%

SMILES: CCc1cc(Cl)c(OC)c(N2CCN(CC(F)CCNC(=O)c3cc4ccccc4o3)CC2)c1 (stereo not drawn)
- EC50 [11]: > 4 µM
- Ratio Ki [1]: 108
- Activity [6]: 5.1%
- remaining at 1 h, 10 µM [2]: 12%

SMILES: CCc1cc(Cl)c(OC)c(N2CCN(C[C@H](F)CCNC(=O)c3cc4ccccc4[nH]3)CC2)c1
- Ratio Ki [1]: 1650
- remaining at 1 h, 10 µM [2]: 57 to 70%

SMILES: CCc1cc(Cl)c(OC)c(N2CCN(C[C@H](O)CCNC(=O)c3cc4ccccc4[nH]3)CC2)c1
- AUCt [3]: 8412 pmol·h/g
- Tmax [4]: 4 h
- Cmax [5]: 1796.6 pmol/g
- Activity [6]: 17.7%
- AUC(0-t) at 24 h [7]: 2.2 µM·h
- remaining at 1 h, 10 µM [2]: 57 to 86%

SMILES: CCc1cc2c(cc1N1CCN(CC(O)CCNC(=O)c3cc4ccccc4o3)CC1)OCO2 (stereo not drawn)
- Ratio Ki [1]: 61

SMILES: CCc1cc(Cl)c(OC)c(N2CCN(CC(O)CCNC(=O)c3ccc4c(c3)OCO4)CC2)c1 (stereo not drawn)
- Ratio Ki [1]: 15

SMILES: CCc1cccc(N2CCN(CC(F)CCNC(=O)c3cc4ccccc4[nH]3)CC2)c1Cl (racemic)
- EC50 [11]: > 6.8 µM
- Ratio Ki [1]: 327
- Activity [6]: 5.4%
- remaining at 1 h, 10 µM [2]: 38%

SMILES: CCc1cccc(N2CCN(CC(O)CCNC(=O)c3ccc4c(c3)OCO4)CC2)c1Cl (stereo not drawn)
- Ki [12]: 0.424 µM
- Ratio Ki [1]: 140
- Ki [13]: 0.00302 µM

SMILES: CCc1cccc(N2CCN(CC(F)CCNC(=O)c3cc4ccccc4o3)CC2)c1Cl (stereo not drawn)
- EC50 [11]: > 7.5 µM
- Activity [9]: 43%
- Ratio Ki [1]: 134
- Activity [6]: 15.5%
- remaining at 1 h, 10 µM [2]: 34%

SMILES: CCc1cc(Cl)c(OC)c(N2CCN(C[C@@H](F)CCNC(=O)c3cc4ccccc4[nH]3)CC2)c1
- Ratio Ki [1]: 535
- remaining at 1 h, 10 µM [2]: 57 to 70%

SMILES: CCc1cc(Cl)c(OC)c(N2CCN(CC(F)CCNC(=O)c3cc4ccccc4[nH]3)CC2)c1 (racemic)
- EC50 [11]: > 5.4 µM
- Ratio Ki [1]: 746
- Activity [6]: 2.7%
- Ki [14]: > 8.9 µM
- remaining at 1 h, 10 µM [2]: 75%

SMILES: CCc1cccc(N2CCN(C[C@@H](O)CCNC(=O)c3cc4ccccc4[nH]3)CC2)c1Cl
- AUCt [3]: 16665 pmol·h/g
- Tmax [8]: 2 h
- Activity [9]: 69%
- Tmax [4]: 2 h
- Cmax [5]: 2670 to 3670 pmol/g
- remaining at 1 h, 10 µM [2]: 57 to 86%

SMILES: CCc1cccc(N2CCN(C[C@H](F)CCNC(=O)c3cc4ccccc4[nH]3)CC2)c1Cl
- Ratio Ki [1]: 215
- remaining at 1 h, 10 µM [2]: 57 to 70%

SMILES: CCc1cc(Cl)c(OC)c(N2CCN(CC(O)CCNC(=O)c3cc4ccccc4[nH]3)CC2)c1 (racemic)
- remaining at 1 h, 10 µM [2]: 57 to 86%
